According to ChEMBL document CHEMBL3808340, “Development of Novel 1,2,3,4-Tetrahydroquinoline Scaffolds as Potent NF-κB Inhibitors and Cytotoxic Agents” (ACS Med Chem Lett, 2016):

Legend:
NCI-H23 = assay: Cytotoxicity against human NCI-H23 cells after 72 hrs by sulforhodamine B assay; assay type: functional; details: NCI-H23, 72 h
How it was run: (§1)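 Sulforhodamine B staining following the NCI (USA) protocol was used to estimate cell number indirectly in six human cancer lines. GI50 is the concentration giving a 50% decrease in net cell growth, reported as the mean of three experiments.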

MDA-MB-231 = assay: Cytotoxicity against human MDA-MB-231 cells after 72 hrs by sulforhodamine B assay; assay type: functional; details: MDA-MB-231, 72 h; how it was run: as §1
[1] = Inhibition of LPS-induced NFkappaB (unknown origin) transcriptional activity expressed in mouse RAW264.7 cells incubated for 16 hrs by SEAP based reporter gene assay; assay type: cell-based; details: RAW264.7, 16 h
RAW264.7 = assay: Inhibition of LPS-induced NFkappaB (unknown origin) transcriptional activity expressed in mouse RAW264.7 cells at 100 uM incubated for 16 hrs by SEAP based reporter gene assay relative to control; assay type: cell-based
[2] = Cytotoxicity against human HCT15 cells after 72 hrs by sulforhodamine B assay; assay type: functional; details: HCT-15, 72 h; how it was run: as §1
[3] = Cytotoxicity against human PC3 cells after 72 hrs by sulforhodamine B assay; assay type: functional; details: PC-3, 72 h; how it was run: as §1
ACHN = assay: Cytotoxicity against human ACHN cells after 72 hrs by sulforhodamine B assay; assay type: functional; how it was run: as §1
[4] = Cytotoxicity against human NUGC3 cells after 72 hrs by sulforhodamine B assay; assay type: functional; details: NUGC-3, 72 h; how it was run: as §1

**Q.** Which GI50 (NCI-H23) does the source give for `O=C(Nc1cc(C(F)(F)F)cc(C(F)(F)F)c1)c1ccc2ccccc2n1` here?
**A.** The GI50 was 1.44 µM.

**Q.** For `O=C(Nc1cc(C(F)(F)F)cc(C(F)(F)F)c1)C1CCc2ccccc2N1C(=O)c1ccccc1Cl` (stereo not given), which GI50 (MDA-MB-231) is on record?
**A.** The GI50 was 5.25 µM.

**Q.** And the IC50 [1]?
**A.** The IC50 was 23 µM.

**Q.** And the inhibition (RAW264.7)?
**A.** Its inhibition is 90%.

**Q.** What about the GI50 [2] of the same molecule?
**A.** The GI50 was 4.05 µM.

**Q.** What about the GI50 [3] of the same molecule?
**A.** The GI50 was 8.04 µM.

**Q.** What about the GI50 (NCI-H23) of the same molecule?
**A.** The GI50 was 2.08 µM.

**Q.** What about the GI50 (ACHN) of the same molecule?
**A.** Its GI50 is 4.7 µM.

**Q.** What about the GI50 [4] of the same molecule?
**A.** The GI50 was 1.93 µM.

**Q.** For `COc1ccc(NC(=O)c2ccc3ccccc3n2)cc1`, which GI50 (NCI-H23) is on record?
**A.** Its GI50 is 7.65 µM.

**Q.** Which GI50 (MDA-MB-231) does the source give for `CCCCCCCCC(=O)N1c2ccccc2CCC1C(=O)Nc1cc(C(F)(F)F)cc(C(F)(F)F)c1` (stereo not given) here?
**A.** Its GI50 is 7.53 µM.

**Q.** What about the IC50 [1] of the same molecule?
**A.** Its IC50 is 51 µM.

**Q.** And the inhibition (RAW264.7)?
**A.** Its inhibition is 58%.

**Q.** What about the GI50 [2] of the same molecule?
**A.** Its GI50 is 4.97 µM.

**Q.** And the GI50 [3]?
**A.** The GI50 was 7.43 µM.

**Q.** And the GI50 (NCI-H23)?
**A.** Its GI50 is 3.23 µM.

**Q.** And the GI50 (ACHN)?
**A.** The GI50 was 4.52 µM.

**Q.** And the GI50 [4]?
**A.** The GI50 was 2.23 µM.

**Q.** For `O=C(Nc1ccccc1O)c1ccc2ccccc2n1`, which GI50 (NCI-H23) is on record?
**A.** The GI50 was 87.5 µM.

**Q.** Which GI50 (MDA-MB-231) does the source give for `CC(=O)N1c2ccccc2CCC1C(=O)Nc1ccccc1C(F)(F)F` (stereo not given) here?
**A.** Its GI50 is > 80 µM.

**Q.** What about the inhibition (RAW264.7) of the same molecule?
**A.** Its inhibition is 32%.

**Q.** And the GI50 [2]?
**A.** The GI50 was > 80 µM.

**Q.** What about the GI50 [3] of the same molecule?
**A.** The GI50 was > 80 µM.

**Q.** What about the GI50 (NCI-H23) of the same molecule?
**A.** The GI50 was > 80 µM.

**Q.** What about the GI50 (ACHN) of the same molecule?
**A.** Its GI50 is > 80 µM.

**Q.** And the GI50 [4]?
**A.** The GI50 was > 80 µM.

**Q.** Which GI50 (MDA-MB-231) does the source give for `CCCC(=O)N1c2ccccc2CCC1C(=O)Nc1ccccc1C(F)(F)F` (stereo not given) here?
**A.** Its GI50 is > 70 µM.

**Q.** What about the IC50 [1] of the same molecule?
**A.** The IC50 was 95 µM.

**Q.** And the inhibition (RAW264.7)?
**A.** Its inhibition is 51%.

**Q.** What about the GI50 [2] of the same molecule?
**A.** Its GI50 is > 70 µM.

**Q.** What about the GI50 [3] of the same molecule?
**A.** Its GI50 is > 70 µM.

**Q.** And the GI50 (NCI-H23)?
**A.** The GI50 was > 70 µM.

**Q.** And the GI50 (ACHN)?
**A.** Its GI50 is > 70 µM.

**Q.** What about the GI50 [4] of the same molecule?
**A.** Its GI50 is > 70 µM.

**Q.** What does the source list for `COc1ccc(NC(=O)C2CCc3ccccc3N2)cc1` (stereo not given)?
**A.** GI50 (MDA-MB-231): 51.4 µM; IC50 [1]: 34 µM; inhibition (RAW264.7): > 100%; GI50 [2]: 50.2 µM; GI50 [3]: 56.9 µM; GI50 (NCI-H23): 55.7 µM; GI50 (ACHN): 38 µM; GI50 [4]: 51.9 µM

**Q.** Which results are given for `O=C(Nc1ccccc1C(F)(F)F)C1CCc2ccccc2N1C(=O)c1ccccc1` (stereo not given)?
**A.** GI50 (MDA-MB-231): 5.29 µM; inhibition (RAW264.7): 44%; GI50 [2]: 6.5 µM; GI50 [3]: 5.56 µM; GI50 (NCI-H23): 6.34 µM; GI50 (ACHN): 8.09 µM; GI50 [4]: 8.12 µM

**Q.** Which GI50 (MDA-MB-231) does the source give for `O=C(Nc1cc(C(F)(F)F)cc(C(F)(F)F)c1)C1CCc2ccccc2N1` (stereo not given) here?
**A.** The GI50 was 8.27 µM.

**Q.** What about the IC50 [1] of the same molecule?
**A.** Its IC50 is 26 µM.

**Q.** What about the inhibition (RAW264.7) of the same molecule?
**A.** Its inhibition is > 100%.

**Q.** What about the GI50 [2] of the same molecule?
**A.** Its GI50 is 8.7 µM.

**Q.** What about the GI50 [3] of the same molecule?
**A.** Its GI50 is 8.12 µM.

**Q.** What about the GI50 (NCI-H23) of the same molecule?
**A.** The GI50 was 8.41 µM.

**Q.** What about the GI50 (ACHN) of the same molecule?
**A.** Its GI50 is 8.19 µM.

**Q.** And the GI50 [4]?
**A.** Its GI50 is 8.76 µM.

**Q.** What does the source list for `CCCC(=O)N1c2ccccc2CCC1C(=O)Nc1ccccc1O` (stereo not given)?
**A.** GI50 (MDA-MB-231): 38 µM; inhibition (RAW264.7): 41%; GI50 [2]: 58.3 µM; GI50 [3]: 72.5 µM; GI50 (NCI-H23): 43.1 µM; GI50 (ACHN): 50.6 µM; GI50 [4]: 35.4 µM

**Q.** For `CCC(=O)N1c2ccccc2CCC1C(=O)Nc1ccccc1C(F)(F)F` (stereo not given), which GI50 (MDA-MB-231) is on record?
**A.** The GI50 was > 80 µM.

**Q.** And the inhibition (RAW264.7)?
**A.** The inhibition was 43%.

**Q.** What about the GI50 [2] of the same molecule?
**A.** Its GI50 is > 80 µM.

**Q.** And the GI50 [3]?
**A.** The GI50 was > 80 µM.

**Q.** And the GI50 (NCI-H23)?
**A.** The GI50 was > 80 µM.

**Q.** What about the GI50 (ACHN) of the same molecule?
**A.** Its GI50 is > 80 µM.

**Q.** What about the GI50 [4] of the same molecule?
**A.** The GI50 was > 80 µM.

**Q.** With `CC(=O)N1c2ccccc2CCC1C(=O)Nc1ccccc1O` (stereo not given) as the molecule, how does the GI50 (MDA-MB-231) read?
**A.** The GI50 was 89.6 µM.

**Q.** What about the inhibition (RAW264.7) of the same molecule?
**A.** Its inhibition is 19%.

**Q.** What about the GI50 [2] of the same molecule?
**A.** Its GI50 is 54.5 µM.

**Q.** And the GI50 [3]?
**A.** The GI50 was 70.7 µM.

**Q.** And the GI50 (NCI-H23)?
**A.** The GI50 was 65.7 µM.

**Q.** What about the GI50 (ACHN) of the same molecule?
**A.** Its GI50 is 50.7 µM.

**Q.** What about the GI50 [4] of the same molecule?
**A.** The GI50 was 49.7 µM.

**Q.** With `O=C(Nc1ccccc1)c1ccc2ccccc2n1` as the molecule, how does the GI50 (NCI-H23) read?
**A.** Its GI50 is 108 µM.

**Q.** With `O=C(Nc1ccccc1C(F)(F)F)c1ccc2ccccc2n1` as the molecule, how does the GI50 (NCI-H23) read?
**A.** Its GI50 is > 90 µM.

**Q.** With `CCC(=O)N1c2ccccc2CCC1C(=O)Nc1ccccc1O` (stereo not given) as the molecule, how does the GI50 (MDA-MB-231) read?
**A.** Its GI50 is > 90 µM.

**Q.** What about the inhibition (RAW264.7) of the same molecule?
**A.** The inhibition was 31%.

**Q.** And the GI50 [2]?
**A.** Its GI50 is > 90 µM.

**Q.** And the GI50 [3]?
**A.** The GI50 was > 90 µM.

**Q.** And the GI50 (NCI-H23)?
**A.** Its GI50 is > 90 µM.

**Q.** And the GI50 (ACHN)?
**A.** The GI50 was > 90 µM.

**Q.** What about the GI50 [4] of the same molecule?
**A.** The GI50 was > 90 µM.

**Q.** For `COc1cc2c(cc1O)CCC(C(=O)Nc1ccccc1)O2` (stereo not given), which IC50 [1] is on record?
**A.** Its IC50 is 53 µM.

**Q.** And the inhibition (RAW264.7)?
**A.** The inhibition was 72%.

**Q.** Which IC50 [1] does the source give for `S=C(S)N1CCCC1` [PYRROLIDINE DITHIOCARBAMATE] here?
**A.** Its IC50 is 37.2 µM.

**Q.** Which GI50 (MDA-MB-231) does the source give for `COc1cccc2c1C(=O)c1c(O)c3c(c(O)c1C2=O)C[C@@](O)(C(=O)CO)C[C@@H]3O[C@H]1C[C@H](N)[C@H](O)[C@H](C)O1` [DOXORUBICIN] here?
**A.** The GI50 was 0.112 µM.

**Q.** And the GI50 [2]?
**A.** Its GI50 is 0.0854 µM.

**Q.** And the GI50 [3]?
**A.** Its GI50 is 0.0923 µM.

**Q.** And the GI50 (NCI-H23)?
**A.** Its GI50 is 0.0726 µM.

**Q.** What about the GI50 (ACHN) of the same molecule?
**A.** The GI50 was 0.0995 µM.

**Q.** And the GI50 [4]?
**A.** Its GI50 is 0.125 µM.

**Q.** With `CCCCCCCCC(=O)N1c2ccccc2CCC1C(=O)Nc1ccccc1O` (stereo not given) as the molecule, how does the GI50 (MDA-MB-231) read?
**A.** The GI50 was 54.3 µM.

**Q.** And the inhibition (RAW264.7)?
**A.** Its inhibition is 22%.

**Q.** And the GI50 [2]?
**A.** Its GI50 is 38.4 µM.

**Q.** What about the GI50 [3] of the same molecule?
**A.** Its GI50 is 45.2 µM.

**Q.** What about the GI50 (NCI-H23) of the same molecule?
**A.** The GI50 was 55.8 µM.

**Q.** What about the GI50 (ACHN) of the same molecule?
**A.** Its GI50 is 65 µM.

**Q.** What about the GI50 [4] of the same molecule?
**A.** The GI50 was 31.1 µM.

**Q.** With `O=C(Nc1ccc(O)cc1)c1ccc2ccccc2n1` as the molecule, how does the GI50 (NCI-H23) read?
**A.** The GI50 was 102 µM.

**Q.** For `O=C(Nc1ccc(C(F)(F)F)cc1)c1ccc2ccccc2n1`, which GI50 (NCI-H23) is on record?
**A.** The GI50 was > 90 µM.
